Measurements as given in ChEMBL document CHEMBL2086375 (Bioorg Med Chem, 2012).

Experiments:
[1] = Prodrug activation in simulated intestinal fluid at 0.01 mg/mL after 60 mins by LC/MS analysis; conditions: simulated gi fluid, 1 h
Procedure, shortened: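 Compound at 0.01 mg/mL in simulated intestinal fluid, mixed and held at 37 °C for 60 min. Samples were injected consecutively onto a C18 reverse-phase HPLC column for analysis. Results are percent disappearance of prodrug.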

Liver = assay: Prodrug activation in mouse liver microsomes at 1 uM incubated for 10 mins prior to NADPH addition measured after 30 mins by LC/MS/MS analysis; set-up: species or system Microsome; conditions: 0.5 h
Procedure, shortened: (§1)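 Liver microsomes were pre-warmed with compound at 37 °C for 10 min, and the reaction was started with NADPH at 1 mM final. A parallel incubation without NADPH served as control. After 30 min at 37 °C, samples were quenched with acetonitrile containing 0.1% formic acid and internal standard, then centrifuged. Supernatant was diluted fivefold and read by LC/MS/MS (SRM, positive ESI). Results are percent of control remaining.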

Liver microsomes [2] = assay: Prodrug activation in human liver microsomes at 1 uM incubated for 10 mins prior to NADPH addition measured after 30 mins by LC/MS/MS analysis; set-up: species or system Microsome; conditions: 0.5 h; procedure, shortened: as §1
Liver microsomes [3] = assay: Drug metabolism in human liver microsomes assessed as high CYP1A2 activity-mediated N-hydroxyriluzole formation at 1 uM incubated for 10 mins prior to NADPH addition measured after 30 mins by LC/MS/MS analysis; format: ADME, Microsome; conditions: 0.5 h
[4] = Half life in simulated gastric fluid at 1 mg/mL; format: physicochemical
[5] = Half life in simulated intestinal fluid at 1 mg/mL; format: physicochemical; conditions: simulated gi fluid
Liver microsomes [6] = assay: Half life in human liver microsomes at 1 uM; format: ADME, Microsome
[7] = Half life in human plasma at 1 uM; format: ADME, cell-free
Liver microsomes [8] = assay: Metabolic stability in human liver microsomes assessed as high CYP1A2 activity-mediated metabolism measured as compound remaining at 1 uM incubated for 10 mins prior to NADPH addition measured after 30 mins by LC/MS/MS analysis relative to control; conditions: 0.5 h
Liver microsomes [9] = assay: Metabolic stability in human liver microsomes assessed as low CYP1A2 activity-mediated metabolism measured as compound remaining at 1 uM incubated for 10 mins prior to NADPH addition measured after 30 mins by LC/MS/MS analysis relative to control; conditions: 0.5 h
Liver microsomes [10] = assay: Metabolic stability in human liver microsomes assessed as low CYP1A2 activity-mediated metabolism measured as compound remaining at 1 uM after 30 mins by LC/MS/MS analysis relative to control; conditions: 0.5 h
Liver microsomes [11] = conditions: human, 0.5 h, 1 µM

SMILES | Drug metabolism [1] [%] | Drug metabolism (Liver) [%] | Drug metabolism (Liver microsomes [2]) [%] | other results
COC(=O)Nc1nc2ccc(OC(F)(F)F)cc2s1 | 0 | 10 | 0 | 
N[C@H](Cc1ccccc1)C(=O)Nc1nc2ccc(OC(F)(F)F)cc2s1 | 0 | 12 | 18 | 
O=C(Cc1ccccc1[N+](=O)[O-])Nc1nc2ccc(OC(F)(F)F)cc2s1 | 0 | 59 | 22 | 
Nc1nc2ccc(OC(F)(F)F)cc2s1 [RILUZOLE] |  |  |  | Drug metabolism (Liver microsomes [3]): Active
CN(C)CCCOC(=O)Nc1nc2ccc(OC(F)(F)F)cc2s1 | 0 | 71 | 0 | 
N[C@@H](COCc1ccccc1)C(=O)Nc1nc2ccc(OC(F)(F)F)cc2s1 | 0 | 0 | 15 | half-life at 1 mg/mL [4]: > 1 h; t1/2 [5]: 1.63 h; t1/2 (Liver microsomes [6]): > 1 h; half-life at 1 µM [7]: 5 h; Stability (Liver microsomes [8]): 70%; Stability (Liver microsomes [9]): 78%; Stability (Liver microsomes [10]): 76%; Stability (Liver microsomes [11]): 77%
COC(=O)CCC(=O)Nc1nc2ccc(OC(F)(F)F)cc2s1 | 0 | 77 | 34 | 
CCC(C)OC(=O)Nc1nc2ccc(OC(F)(F)F)cc2s1 (centres undefined) | 0 | 23 | 14 | 
O=C(CCC(=O)Nc1nc2ccc(OC(F)(F)F)cc2s1)NCCN1CCOCC1 | 60 |  |  | 
NCC1(CC(=O)Nc2nc3ccc(OC(F)(F)F)cc3s2)CCCCC1 | 50 |  |  | 
O=C(CCC(=O)Nc1nc2ccc(OC(F)(F)F)cc2s1)NCc1cccnc1 | 10 | 0 | 4 | 
CCCCOC(=O)Nc1nc2ccc(OC(F)(F)F)cc2s1 | 0 | 53 | 13 | 
CC(C)(C)OC(=O)CCC(=O)Nc1nc2ccc(OC(F)(F)F)cc2s1 | 0 | 0 | 21 | 
N[C@@H](Cc1ccccc1)C(=O)Nc1nc2ccc(OC(F)(F)F)cc2s1 |  | 2 | 0 | 
NCCCC(=O)Nc1nc2ccc(OC(F)(F)F)cc2s1 | 0 | 66 | 19 | 
C[C@@H](N)C(=O)Nc1nc2ccc(OC(F)(F)F)cc2s1 | 50 | 10 | 4 | 
CCCOC(=O)Nc1nc2ccc(OC(F)(F)F)cc2s1 | 0 | 15 | 34 | 
C[C@H](N)C(=O)Nc1nc2ccc(OC(F)(F)F)cc2s1 | 50 | 1 | 0 | 
N[C@H](COCc1ccccc1)C(=O)Nc1nc2ccc(OC(F)(F)F)cc2s1 |  | 24 | 0 | 
CN(C)CCOC(=O)Nc1nc2ccc(OC(F)(F)F)cc2s1 | 0 | 13 | 10 | 
CC(C)[C@H](N)C(=O)Nc1nc2ccc(OC(F)(F)F)cc2s1 | 40 | 40 | 6 | 
CCOC(=O)Nc1nc2ccc(OC(F)(F)F)cc2s1 | 0 | 8 | 7 | 
O=C(O)CCC(=O)Nc1nc2ccc(OC(F)(F)F)cc2s1 | 0 | 70 | 0 | 
